This passage reports cytotoxicity results from ChEMBL document CHEMBL4513216, “Probing the Open Global Health Chemical Diversity Library for Multistage-Active Starting Points for Next-Generation Antimalarials” (ACS Infect Dis, 2020).

The series in a line: Toxicity liver stage against HepG2, at 10uM. The following applies: human, HepG2-A16-CD81EGFP cells; read-out: INHIBITION
It counts as cell-based. Further details: test concentration 10 uM, cell line HepG2-A16-CD81EGFP. The method, boiled down: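 Uninfected HepG2-A16-CD81EGFP cells, 3 × 10^3 per well, 1536-well, plated on prespotted compound at 10 μM final, parasite-free screening media added to match infected plates; puromycin 10 μM positive, DMSO 0.5% negative; run in parallel with 48 h PbLuc assay at 37 °C, 5% CO2; viability by CellTiter-Glo luminescence, normalized to controls.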
Regarding `COc1ccccc1CCN1CCCC(CN(C)Cc2c[nH]c(C)n2)C1` (configuration not stated), the cytotoxicity at 10 µM came to 6.74%.

`COc1cc(CN2CCn3c(CO)nnc3C2)ccc1OC(C)C`: the cytotoxicity at 10 µM was -25.4%.

Regarding `O=C1N(CC2CCC2)CCCC12CCN(S(=O)(=O)c1cccnc1)C2` (configuration not stated), the cytotoxicity at 10 µM is 9.94%.

`CSc1ccc(NC(=O)Cn2cc(NC(C)=O)cn2)cc1`: the cytotoxicity at 10 µM was 0.753%.

Regarding `Cc1c(-c2ccncc2)n[nH]c1NC(=O)CCOC(C)C`, the cytotoxicity at 10 µM was determined as 6.58%.

`O=S(=O)(N1CCCCC1)N1CCc2nc(C3CCNCC3)ncc2C1`: the cytotoxicity at 10 µM was -4.15%.

On to `N#Cc1ccc(N2CC3(CCN(c4nccs4)C3)C2)nc1`, for which the cytotoxicity at 10 µM was -12.5%.

Turning to `CN1CCC(c2cccc(-c3ccc(C(=O)O)cc3)n2)CC1`, the cytotoxicity at 10 µM was -0.358%.

For `O=C(NC1(c2cccc(F)c2)CCOCC1)c1ccccn1`, the cytotoxicity at 10 µM was -12.3%.

As to `COCCc1noc(-c2ccc(-c3ccc(N)nc3)nc2)n1`, the cytotoxicity at 10 µM came out at 2.5%.

Consider `CNC(=O)CC1CC2(CCNCC2)c2cc(F)ccc21` (configuration not stated), for which the cytotoxicity at 10 µM is -107%.

With `Cc1cnn(CCNCc2c(C)nn(CCO)c2C)c1`, the cytotoxicity at 10 µM stood at 6.35%.

For the molecule `O=C(NCCNc1ccc(C(F)(F)F)cn1)c1ccc(F)cc1Cl`, the cytotoxicity at 10 µM was -7.65%.

Turning to `O=C(O)c1nnn(Cc2cccc(C(F)(F)F)c2)c1-c1cccnc1`, the cytotoxicity at 10 µM was determined as 6.46%.

Consider `NC(=O)C(NC(=O)COC1CCCC1)c1ccccc1` (configuration not stated), for which the cytotoxicity at 10 µM was determined as 3.25%.

On to `CC(C)(C)OC(=O)NCC1CCN(C(=O)c2cc(Cl)c[nH]2)CC1`, for which the cytotoxicity at 10 µM is -3.26%.

As for `COCCN1CCC2(COCc3cnc(-c4ccccc4)nc32)C1` (configuration not stated), the cytotoxicity at 10 µM was -111%.

As to `CN(C(=O)c1ccco1)c1nc2c(s1)CCCC2`, the cytotoxicity at 10 µM came to 13.7%.

As for `CCCNC(=O)CNC(=O)c1scnc1C`, the cytotoxicity at 10 µM came out at 8.86%.

For the molecule `CC(NC(=O)NCCn1ccnc1)c1ccc2c(c1)CCC(=O)N2` (configuration not stated), the cytotoxicity at 10 µM is -18.1%.

Consider `Cc1cc(C)n(CC2CCCN2C(=O)c2cnc3n[nH]c(C)c3c2)n1` (configuration not stated), for which the cytotoxicity at 10 µM is -2.61%.

Consider `NCC1CCC(C(NC(=O)C2CC2)c2ccccn2)CC1` (configuration not stated), for which the cytotoxicity at 10 µM is -12.6%.

`CNC(=O)Cn1ccc2ccc(NC(=O)C(C)C)cc21`: the cytotoxicity at 10 µM stood at 0.153%.

In the case of `CCOCc1nc2c(c(N(C)Cc3ccsc3)n1)CCNCC2`, the cytotoxicity at 10 µM turned out to be 11.1%.

Consider `COc1c(Br)cccc1CCNC(=O)c1ccon1`, for which the cytotoxicity at 10 µM is -2.88%.

For `COCCN1CCN(C(=O)C(c2cccc(F)c2)N(C)C)CC1` (configuration not stated), the cytotoxicity at 10 µM was 9.63%.

`CN(C)C(=O)c1nc(CN2CC(Cc3ccccc3)CC2=O)no1` (configuration not stated): the cytotoxicity at 10 µM was -0.849%.

As for `Cc1cnn(CC2CCCCN2Cc2nccn2CC(F)(F)F)c1` (configuration not stated), the cytotoxicity at 10 µM was -13.7%.

On to `Cc1ccccc1CN(CC(=O)O)C(=O)COCC1CC1`, for which the cytotoxicity at 10 µM is -1.92%.

Regarding `Cc1ccc(NC(=O)c2cc3c(=O)n(C)c(=O)n(C)c3nc2C)cc1Cl`, the cytotoxicity at 10 µM was -7.15%.

In the case of `O=c1[nH][nH]c2cn(-c3ccccc3)c(=O)n12`, the cytotoxicity at 10 µM was 4.6%.

With `CCc1csc(CNCC(=O)Nc2ccc(Cl)c(C)c2)n1`, the cytotoxicity at 10 µM came out at 5.33%.

Take `CS(=O)(=O)c1ccccc1NCc1ccc(Cn2ccnc2)cc1`: the cytotoxicity at 10 µM stood at 1.67%.

As to `Nc1nccc(C2CCN(c3cnccn3)C2)n1` (configuration not stated), the cytotoxicity at 10 µM is 1.43%.

On to `CO[C@H]1CN(CC2CCOCC2)[C@@H]2CCCO[C@H]12`, for which the cytotoxicity at 10 µM was -100%.

`O=C(Nc1cccn(Cc2ccc(F)cc2)c1=O)c1cnc[nH]1`: the cytotoxicity at 10 µM turned out to be 0.0616%.

Consider `CC(C)(C)c1cc(=O)n2c(n1)SCC(C(=O)NCc1ccccn1)C2` (configuration not stated), for which the cytotoxicity at 10 µM is -6.88%.

Take `O=C(c1cccnc1)N1CCC[C@]2(C[C@H](Oc3ncccc3F)CO2)C1`: the cytotoxicity at 10 µM turned out to be 0.37%.

Consider `Cc1nc(C(C)(C)NC(=O)Nc2cccc(C#N)c2)no1`, for which the cytotoxicity at 10 µM is -7.79%.

`CCN(CC)C(=O)CSc1ccc(C(F)(F)F)cn1`: the cytotoxicity at 10 µM is 12.7%.

As to `CC1(C(=O)N2CCOCC2)CN(Cc2ncc[nH]2)CCO1` (configuration not stated), the cytotoxicity at 10 µM is -11.3%.

`Cc1ncc(-c2ccncc2)c(C2CCCN(C(=O)c3ccno3)C2)n1` (configuration not stated): the cytotoxicity at 10 µM came out at 11.9%.

Take `Cc1cnn(C2CCCN(C(=O)Cc3cn4ccccc4n3)C2)c1` (configuration not stated): the cytotoxicity at 10 µM was -3.15%.

For the molecule `CC(C)Sc1ccc(C(C)Nc2nc3c(cnn3C)c(=O)[nH]2)cc1` (configuration not stated), the cytotoxicity at 10 µM is 21.4%.

For the molecule `COC[C@@]12CCC[C@@H]1CN(C(=O)CN(C)C)C2`, the cytotoxicity at 10 µM came out at 4.84%.

Consider `CCCS(=O)(=O)N1CCC2(CC(C(=O)NCc3cccnc3)=NO2)C1` (configuration not stated), for which the cytotoxicity at 10 µM was -4.51%.

For the molecule `CCc1nnc2n1CCN(Cc1ncc(-c3ccc(F)cc3)o1)C2`, the cytotoxicity at 10 µM was -9.42%.

In the case of `COCCn1cncc1-c1nc2c([nH]1)CC(C)(C)CNC2=O`, the cytotoxicity at 10 µM stood at 8.42%.

For `CC(C)(C)OC(=O)N1CC(CC(=O)NCc2ccnc(C3CC3)c2)C1`, the cytotoxicity at 10 µM worked out at 5.54%.

For the molecule `Cc1cnn(CCNCc2nc(-c3ccccc3Cl)no2)c1`, the cytotoxicity at 10 µM was -9.91%.

`Cc1cn2c(n1)CCC(NC(=O)CCCOCc1ccccc1)C2` (configuration not stated): the cytotoxicity at 10 µM is -3.55%.

With `O=C(NCCc1ccco1)Nc1cc(C(F)(F)F)c[nH]c1=O`, the cytotoxicity at 10 µM is -12.3%.

`O=C1C(N2CCOC3(CCCC3)C2)CCN1C1CC1` (configuration not stated): the cytotoxicity at 10 µM was determined as 9.4%.

In the case of `Cc1nc(C)n(C2CCCN(C(=O)c3sccc3C3CC3)C2)n1` (configuration not stated), the cytotoxicity at 10 µM is -9.68%.

Turning to `OC[C@@H](O)CN(CCC(F)(F)F)c1ncccn1`, the cytotoxicity at 10 µM stood at 2.41%.

As to `COc1ncc(CN2CCOC(Cc3cccc4ccccc34)C2)cn1` (configuration not stated), the cytotoxicity at 10 µM is -3.94%.

In the case of `COCCN1C[C@H]2[C@@H](C1)N(C(=O)CCc1ccccc1)CC[C@H]2OC`, the cytotoxicity at 10 µM was 4.78%.

Consider `Cc1nccn1-c1ccc(CNS(=O)(=O)N2CCCC(C)C2)cn1` (configuration not stated), for which the cytotoxicity at 10 µM worked out at 5.39%.

Take `Cc1ccc(S(=O)(=O)Nc2ccc(-n3cccc3C(=O)O)c(C)c2)s1`: the cytotoxicity at 10 µM was 6.15%.

Take `Cc1cc(=O)c(C(=O)N2CCCCC2c2ccc(F)cc2)c[nH]1` (configuration not stated): the cytotoxicity at 10 µM was 3.71%.

In the case of `O=C1[C@@H]2CC[C@@H](CN(S(=O)(=O)c3ccccc3)C2)N1Cc1cscn1`, the cytotoxicity at 10 µM is -6.23%.

Consider `CCn1nc(C)c(NC(=O)CN2CCC(c3ccccc3Cl)C2)c1C` (configuration not stated), for which the cytotoxicity at 10 µM is -7.58%.

Turning to `Cc1ccc(N2CCCN(C(=O)CCc3nccs3)CC2)nn1`, the cytotoxicity at 10 µM is -7.91%.

Consider `CC(C)(C)c1n[nH]cc1CNC1CCC(O)CC1` (configuration not stated), for which the cytotoxicity at 10 µM was 2.33%.

For the molecule `CC(=O)NC(C)C(=O)N(Cc1ccc(C)c(C)c1)C1CC1` (configuration not stated), the cytotoxicity at 10 µM is 8.77%.

As to `COc1ncccc1C(=O)Nc1cccc(C[S+](C)[O-])c1C` (configuration not stated), the cytotoxicity at 10 µM was 2.28%.

On to `O=C(NCc1cccs1)C1CCN(c2cc(-n3ccnc3)ncn2)CC1`, for which the cytotoxicity at 10 µM was -3.27%.

For the molecule `CC(C)n1ncc2c1NC(=O)CSC2C(F)(F)F` (configuration not stated), the cytotoxicity at 10 µM was -11.1%.

For the molecule `COc1ccc2cc(NC(=O)CCNc3ncccn3)cnc2c1`, the cytotoxicity at 10 µM was -43%.

Turning to `CNC(=O)c1ccc(=O)n(Cc2csc(N(C)C(C)=O)n2)c1`, the cytotoxicity at 10 µM is 0.138%.

Regarding `CN(Cc1cccc2cnccc12)C(=O)CCc1n[nH]c2c1CCCC2`, the cytotoxicity at 10 µM was -7.27%.

As for `COCC1c2c(cnn2C)CCN1C(=O)c1cc(C)on1` (configuration not stated), the cytotoxicity at 10 µM is -79.5%.

Turning to `Cc1cc(-c2cnc(N3CCSCC3)nc2C(C)C)on1`, the cytotoxicity at 10 µM was found to be 16.8%.

For the molecule `CC(C)NC(=O)NC[C@H]1OC[C@@H](NCc2ccc(F)cc2)[C@@H]1O`, the cytotoxicity at 10 µM was found to be 2.07%.

As to `CC(C)(C)NC(=O)C[C@@H]1CCNC[C@@H]1Cc1cc(C(C)(C)C)on1`, the cytotoxicity at 10 µM is 4.37%.

Consider `CC(C)C(NC(=O)NCC1(CO)CC1)c1nnc2n1CCC2` (configuration not stated), for which the cytotoxicity at 10 µM is -6.11%.

With `Cc1occc1C(=O)N1CCc2ncnc(-c3cnn(C)c3)c2CC1`, the cytotoxicity at 10 µM is -4.77%.

As for `COc1ccc(C)cc1S(=O)(=O)NCC(c1cccn1C)N(C)C` (configuration not stated), the cytotoxicity at 10 µM is -11.9%.

Turning to `CC(C)N1CCO[C@H]2CN(C(=O)c3ccncc3)C[C@H]21`, the cytotoxicity at 10 µM is -74.3%.

As to `COCc1nn(C)c2c1CN(C(=O)c1ccno1)CC2`, the cytotoxicity at 10 µM is 12.7%.

As for `CCN(Cc1cccc(C)c1)Cn1nc(C)c2c(C)onc2c1=O`, the cytotoxicity at 10 µM is -1.03%.

Take `Cc1cccc(CN2CCCC(c3nccs3)C2)n1` (configuration not stated): the cytotoxicity at 10 µM is 8.38%.

For the molecule `Cc1nccn1-c1ccc(C(C)NCCc2ccccn2)cc1` (configuration not stated), the cytotoxicity at 10 µM came out at 10.4%.

`CC(=O)N1CCC2(CC1)CN(C)CC[C@H]2C(F)(F)F`: the cytotoxicity at 10 µM is -153%.

Turning to `O=C(c1cc(-n2cccn2)ccn1)N(CC1CCC1)CC(F)(F)F`, the cytotoxicity at 10 µM came to 6.4%.

For `CC(C)CC(CNC(=O)NCc1cc[nH]n1)N1CCOCC1` (configuration not stated), the cytotoxicity at 10 µM is -12.6%.

Turning to `COCCNc1c(C#N)c2c(c3nncn13)CN(C)CC2`, the cytotoxicity at 10 µM was found to be 6.83%.

For the molecule `O=C(COc1ccc2c(c1)CCC2)N1CCCC(n2cccn2)C1` (configuration not stated), the cytotoxicity at 10 µM was -2.58%.

Take `Cc1nc(CN2C[C@@H]3CN(C(=O)c4ccoc4C)C[C@@H]3C2)cs1`: the cytotoxicity at 10 µM is -144%.

Consider `Cc1ccc(C(=O)N2CCc3ncnc(C)c3CC2)cc1F`, for which the cytotoxicity at 10 µM amounted to 11.5%.

As for `Cn1cc(CN2C[C@@H]3OCCN(c4ncccn4)[C@@H]3C2)cn1`, the cytotoxicity at 10 µM was -75.1%.

Turning to `COCc1cc(N(C)Cc2ccccn2)nc(C(C)(C)C)n1`, the cytotoxicity at 10 µM stood at 12.1%.

`O=C(Cc1cccs1)N1CCOCC1c1ccccc1` (configuration not stated): the cytotoxicity at 10 µM was -6.73%.

`Cc1ccccc1N1CC2(CCN(S(=O)(=O)c3cccs3)C2)CC1=O` (configuration not stated): the cytotoxicity at 10 µM is 14.1%.

On to `CCOc1ccccc1-n1c(C2CC2)n[nH]c1=O`, for which the cytotoxicity at 10 µM was determined as 1.12%.

With `CC(C)Nc1nc(N2CCCC2)nc2c1CN(S(C)(=O)=O)CC2`, the cytotoxicity at 10 µM stood at 2.69%.

Turning to `CNc1ncc(C(=O)N2CCC(CCc3ccccc3)CC2)cn1`, the cytotoxicity at 10 µM was found to be 13.1%.
